Assay [1] is filed under the species Cavia porcellus. The assay is described as follows: Positive inotropic effect in isolated left guinea pig atria. The note with it: read-out: ED50 (the source's name). Format: functional. Summed up:
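Isolated left atria from guinea pigs of either sex (300–800 g), reserpine-pretreated (5 mg/kg ip) 24 h before death. Atria paced electrically at 2.5 Hz, 5 ms square pulses, voltage 50% above threshold; bath contained phentolamine 3.15×10^-4 mM. Isoprenaline dose-response curve run first to validate each preparation. Positive inotropy from dose-response curves; ED50 (mol·L⁻¹, dose giving 50% of maximum effect) by Ariens–Van Rossum method.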

Assay [2] is filed under the species Cavia porcellus. The assay is described as follows: Intrinsic activity calculated as the ratio of the maximum response to the compound to the maximum response to isoprenaline. The format is functional.

As for `Oc1ccc2ccc(-c3cccnc3)cc2n1`, in assay [1], the EC50 was determined as 8.3 µM. Moreover, the Intrinsic activity in assay [2] is recorded as 0.67. `O=c1ccc2cc(-c3cccnc3)ccc2n1CCN1CCOCC1`: in assay [1], the EC50 was found to be 22 µM. In assay [2], the Intrinsic activity is reported as 0.58.

Regarding `Oc1ccc2cccc(-c3cccnc3)c2n1`, the EC50 in assay [1] is 140 µM. For the same compound, in assay [2], the Intrinsic activity was 0.41.

Regarding `Oc1ccc2cc(-c3cccnc3)ccc2n1`, the EC50 in assay [1] amounted to 0.52 µM. In assay [2], the Intrinsic activity is recorded as 0.67. For `c1cncc(-c2ccc3nc(OCCN4CCOCC4)ccc3c2)c1`, in that order: 15 µM and 0.23. For `Oc1ccc2cc(-c3cccnc3)cc(Cl)c2n1`, in that order: 0.28 µM and 0.68. For `O=C1CCc2cc(-c3ccccn3)ccc2N1`, in that order: 2.55 µM and 0.29.

Turning to `Cc1cc(C)c(-c2ccc3nc(O)ccc3c2)c(C)n1`, the EC50 in assay [1] is 1.05 µM. Moreover, in assay [2], the Intrinsic activity was 0.38. With `COc1cc(-c2ccncc2)cc2c1NC(=O)CC2`, in assay [1], the EC50 stood at 6.5 µM. In assay [2], the Intrinsic activity is 0.68. For the compound `Cc1[nH]c(=O)c(C#N)cc1-c1ccncc1` [MILRINONE], the EC50 in assay [1] worked out at 14 µM. For the same compound, the Intrinsic activity in assay [2] was 0.67.

Take `Oc1ccc2cc(-c3ccncc3)cc(Cl)c2n1`: the EC50 in assay [1] is 0.38 µM. Moreover, in assay [2], the Intrinsic activity is 0.78. For `Oc1ccc2cc(-c3ccccn3)cc(Cl)c2n1`, in that order: 2.05 µM and 0.75.

For the compound `COc1cc(-c2ccccn2)cc2c1NC(=O)CC2`, the EC50 in assay [1] was determined as 6.4 µM. Further, the Intrinsic activity in assay [2] is given as 0.71. On the same counts, the results for `COc1cc(-c2ccncc2)cc2ccc(O)nc12` are 5 µM and 0.88.

Turning to `Oc1ccc2cc(-c3ccncc3)ccc2n1`, the EC50 in assay [1] is 2.5 µM. Also, the Intrinsic activity in assay [2] is given as 0.45. For `COc1cc(-c2ccncc2)cc2c(C)cc(O)nc12`, in that order: 7 µM and 0.5. On the same counts, the results for `COc1cc(-c2ccccn2)cc2c(C)cc(O)nc12` are 4.85 µM and 0.74. `CC(C)NCC(O)c1ccc(O)c(O)c1` (configuration not stated) [ISOPROTERENOL]: the Intrinsic activity in assay [2] is given as 1. Turning to `O=C1CCc2cc(-c3cccnc3)ccc2N1`, the EC50 in assay [1] was determined as 1.3 µM. For the same compound, the Intrinsic activity in assay [2] is 0.67.

Regarding `O=C1CCc2cc(-c3ccncc3)ccc2N1`, the EC50 in assay [1] was 14 µM. Also, the Intrinsic activity in assay [2] was 0.56.

For `COc1cc(-c2cccnc2)cc2ccc(O)nc12`, the EC50 in assay [1] is 6.5 µM. Further, in assay [2], the Intrinsic activity is given as 0.57. For `Oc1ccc2cc(-c3cccnc3)cc(O)c2n1`, in that order: 0.75 µM and 0.72.

For the compound `COc1cc(-c2ccccn2)cc2ccc(O)nc12`, in assay [1], the EC50 turned out to be 9.2 µM. Besides, the Intrinsic activity in assay [2] is recorded as 0.72. `Oc1ccc2cc(-c3ccccn3)cc(O)c2n1`: the EC50 in assay [1] came out at 19 µM. In assay [2], the Intrinsic activity is 0.51. On the same counts, the results for `Oc1ccc2cc(-c3ccccn3)ccc2n1` are 15 µM and 0.67. For `Nc1cc(Cl)c2nc(O)ccc2c1`, in that order: 100 µM and 0.54.

As for `Cn1c(=O)ccc2cc(-c3cccnc3)ccc21`, in assay [1], the EC50 came to 110 µM. In addition, in assay [2], the Intrinsic activity was 0.33. On to `COc1cc(-c2cccnc2)cc2c(C)cc(O)nc12`, for which the EC50 in assay [1] was determined as 16 µM. Moreover, the Intrinsic activity in assay [2] is reported as 0.81.

Consider `COc1cc(-c2cccnc2)cc2c1NC(=O)CC2`, for which the EC50 in assay [1] is 34 µM. Moreover, the Intrinsic activity in assay [2] is recorded as 0.68.

The values are drawn from ChEMBL document CHEMBL1123379, “Cardiotonic agents. 2. Synthesis and structure-activity relationships in a new class of 6-, 7-, and 8-pyridyl-2(1H)-quinolone derivatives” (1986).
